The source of these data is ChEMBL document CHEMBL1148673, “Peptidomimetic C5a receptor antagonists with hydrophobic substitutions at the C-terminus: increased receptor specificity and in vivo activity” (Bioorg Med Chem Lett, 2006).

Residues, ends and D or L forms follow the SMILES beside them.

Series [1] concerns the target T1, C5a anaphylatoxin chemotactic receptor 1 (Homo sapiens, UniProt P21730).
T1 sequence (P21730 whole entry): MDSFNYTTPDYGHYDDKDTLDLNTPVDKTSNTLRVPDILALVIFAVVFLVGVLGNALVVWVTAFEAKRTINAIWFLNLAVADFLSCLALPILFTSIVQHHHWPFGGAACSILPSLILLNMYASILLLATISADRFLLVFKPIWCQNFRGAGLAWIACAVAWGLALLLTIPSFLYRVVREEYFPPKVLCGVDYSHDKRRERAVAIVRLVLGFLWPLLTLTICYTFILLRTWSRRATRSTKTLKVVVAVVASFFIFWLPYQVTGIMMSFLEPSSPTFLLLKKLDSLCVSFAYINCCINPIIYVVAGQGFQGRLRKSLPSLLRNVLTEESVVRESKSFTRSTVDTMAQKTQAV
The series can be described thus: Antagonist activity at human C5aR in CD88 transfected RBL cells assessed as inhibition of C5a-induced glucosaminidase release. It is filed as functional, cell-based. In outline:
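Functional antagonism read as inhibition of glucosaminidase release stimulated by C5a from RBL cells transfected with CD88 (RBL+); IC50 in µM.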

The nature of series [2]: Stability in human liver microsome after 1 hr. The format is ADME. To be noted: liver microsomes, read-out: Stability. In outline: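 Compound incubated with human liver microsomes, 1 h at 37 °C; read-out is % of parent remaining.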
(In general: Liver microsomes are vesicles of endoplasmic reticulum, rich in cytochrome P450 enzymes.)

For orientation: IC50 means the concentration needed to halve the response being measured. Consider `CC(=O)N[C@@H](Cc1ccccc1)C(=O)N[C@@H](CCCN)C(=O)N1CCC[C@H]1C(=O)N[C@H](CCC(C)C)C(=O)N[C@@H](Cc1cccc(Cl)c1)C(=O)N[C@@H](Cc1ccccc1)C(N)=O`, for which, in series [1], the IC50 was 60 nM. For the same compound, the remaining at 1 h in series [2] turned out to be 62%.
On to `CC(=O)N[C@@H](Cc1ccccc1)C(=O)N[C@H]1CCCNC(=O)[C@H](CCCN=C(N)N)NC(=O)[C@H](C)NC(=O)[C@@H](CC2CCCCC2)NC(=O)[C@@H]2CCCN2C1=O` (HELM PEPTIDE1{[ac].F.[Orn].P.[O=C([C@@H](CC1CCCCC1)N[*:1])[*:2]].A.R}$PEPTIDE1,PEPTIDE1,3:R3-7:R2$$$V2.0), for which the IC50 in series [1] amounted to 100000 nM.
Regarding `CC(=O)N[C@@H](Cc1ccccc1)C(=O)N[C@@H](CCCN)C(=O)N1CCC[C@H]1C(=O)N[C@H](CCC(C)C)C(=O)N[C@@H](Cc1c[nH]c2ccccc12)C(=O)N[C@@H](Cc1ccccc1)C(N)=O`, the IC50 in series [1] is 63 nM. In addition, the remaining at 1 h in series [2] turned out to be 37%.
The corresponding values for `CC(=O)N[C@@H](Cc1ccccc1)C(=O)N[C@@H](CCCN)C(=O)N1CCC[C@H]1C(=O)N[C@H](CCC(C)C)C(=O)N[C@@H](Cc1ccc(Cl)c(Cl)c1)C(=O)N[C@@H](Cc1ccccc1)C(N)=O` are 116 nM and 49%.
Consider `CCC[C@@H]1NC(=O)[C@H](Cc2c[nH]c3ccccc23)NC(=O)[C@@H](CC2CCCCC2)NC(=O)[C@@H]2CCCN2C(=O)[C@@H](NC(=O)[C@H](Cc2ccccc2)NC(C)=O)CCCNC1=O` (HELM PEPTIDE1{[ac].F.[Orn].P.[O=C([C@@H](CC1CCCCC1)N[*:1])[*:2]].W.[Nva]}$PEPTIDE1,PEPTIDE1,3:R3-7:R2$$$V2.0), for which, in series [1], the IC50 came out at 18 nM.
Turning to `CCCC[C@@H]1NC(=O)[C@H](Cc2c[nH]c3ccccc23)NC(=O)[C@@H](CC2CCCCC2)NC(=O)[C@@H]2CCCN2C(=O)[C@@H](NC(=O)[C@H](Cc2ccccc2)NC(C)=O)CCCNC1=O` (HELM PEPTIDE1{[ac].F.[Orn].P.[O=C([C@@H](CC1CCCCC1)N[*:1])[*:2]].W.[Nle]}$PEPTIDE1,PEPTIDE1,3:R3-7:R2$$$V2.0), the IC50 in series [1] came out at 25 nM.
For `CC(=O)N[C@@H](Cc1ccccc1)C(=O)N[C@@H](CCCN)C(=O)N1CCC[C@H]1C(=O)N[C@H](CC1CCCCC1)C(=O)N[C@@H](Cc1c[nH]c2ccccc12)C(=O)N[C@@H](CCCN=C(N)N)C(=O)O`, in series [1], the IC50 is 535 nM.
Still for that read-out and setting: in the case of `CC(=O)N[C@@H](Cc1ccccc1)C(=O)N[C@H]1CCCNC(=O)[C@H](Cc2ccc3ccccc3c2)NC(=O)[C@H](Cc2c[nH]c3ccccc23)NC(=O)[C@@H](CC2CCCCC2)NC(=O)[C@@H]2CCCN2C1=O` (HELM PEPTIDE1{[ac].F.[Orn].P.[O=C([C@@H](CC1CCCCC1)N[*:1])[*:2]].W.[O=C([C@H](Cc1ccc2ccccc2c1)N[*:1])[*:2]]}$PEPTIDE1,PEPTIDE1,3:R3-7:R2$$$V2.0) it was 76 nM; in that of `CC(=O)N[C@@H](Cc1ccccc1)C(=O)N[C@H]1CCCNC(=O)[C@H](Cc2cccs2)NC(=O)[C@H](Cc2c[nH]c3ccccc23)NC(=O)[C@@H](CC2CCCCC2)NC(=O)[C@@H]2CCCN2C1=O` (HELM PEPTIDE1{[ac].F.[Orn].P.[O=C([C@@H](CC1CCCCC1)N[*:1])[*:2]].W.[O=C([C@H](Cc1cccs1)N[*:1])[*:2]]}$PEPTIDE1,PEPTIDE1,3:R3-7:R2$$$V2.0), 22 nM; in that of `CC(=O)N[C@@H](C)C(=O)N[C@H]1CCCNC(=O)[C@H](CCCN=C(N)N)NC(=O)[C@H](Cc2c[nH]c3ccccc23)NC(=O)[C@@H](CC2CCCCC2)NC(=O)[C@@H]2CCCN2C1=O` (HELM PEPTIDE1{[ac].A.[Orn].P.[O=C([C@@H](CC1CCCCC1)N[*:1])[*:2]].W.R}$PEPTIDE1,PEPTIDE1,3:R3-7:R2$$$V2.0), 23000 nM.
On the same count and under the same terms, in the case of `CC(=O)N[C@@H](Cc1ccccc1)C(=O)N[C@H]1CCCNC(=O)[C@H](CCCN)NC(=O)[C@H](Cc2c[nH]c3ccccc23)NC(=O)[C@@H](CC2CCCCC2)NC(=O)[C@@H]2CCCN2C1=O` it was 18 nM; in that of `CC(=O)N[C@@H](Cc1ccccc1)C(=O)N[C@H]1CCCNC(=O)[C@H](C)NC(=O)[C@H](Cc2c[nH]c3ccccc23)NC(=O)[C@@H](CC2CCCCC2)NC(=O)[C@@H]2CCCN2C1=O` (HELM PEPTIDE1{[ac].F.[Orn].P.[O=C([C@@H](CC1CCCCC1)N[*:1])[*:2]].W.A}$PEPTIDE1,PEPTIDE1,3:R3-7:R2$$$V2.0), 6900 nM; in that of `CC(=O)N[C@@H](Cc1ccccc1)C(=O)N[C@H]1CCCNC(=O)[C@H](CCCCNC(=N)N)NC(=O)[C@H](Cc2c[nH]c3ccccc23)NC(=O)[C@@H](CC2CCCCC2)NC(=O)[C@@H]2CCCN2C1=O`, 360 nM.
With `CC(=O)N[C@@H](Cc1ccccc1)C(=O)N[C@H]1CCCNC(=O)[C@H](CCCNC(=N)N)NC(=O)[C@H](Cc2c[nH]c3ccccc23)NC(=O)[C@@H](CC2CCCCC2)NC(=O)[C@H](C)NC1=O`, the IC50 in series [1] worked out at 25 nM.
Same read-out and setting: in the case of `CC(=O)N[C@@H](Cc1ccccc1)C(=O)N[C@H]1CCCNC(=O)[C@H](Cc2ccccc2)NC(=O)[C@H](Cc2c[nH]c3ccccc23)NC(=O)[C@@H](CC2CCCCC2)NC(=O)[C@@H]2CCCN2C1=O` (HELM PEPTIDE1{[ac].F.[Orn].P.[O=C([C@@H](CC1CCCCC1)N[*:1])[*:2]].W.F}$PEPTIDE1,PEPTIDE1,3:R3-7:R2$$$V2.0) it was 26 nM.
With `CC(=O)N[C@@H](Cc1ccccc1)C(=O)N[C@H]1CCCNC(=O)[C@H](CCC(C)C)NC(=O)[C@H](Cc2c[nH]c3ccccc23)NC(=O)[C@@H](CC2CCCCC2)NC(=O)[C@@H]2CCCN2C1=O` (HELM PEPTIDE1{[ac].F.[Orn].P.[O=C([C@@H](CC1CCCCC1)N[*:1])[*:2]].W.[CC(C)CC[C@H](N[*:1])C(=O)[*:2]]}$PEPTIDE1,PEPTIDE1,3:R3-7:R2$$$V2.0), the IC50 in series [1] turned out to be 57 nM.
Regarding `CCCC[C@H]1NC(=O)[C@H](Cc2c[nH]c3ccccc23)NC(=O)[C@@H](CC2CCCCC2)NC(=O)[C@@H]2CCCN2C(=O)[C@@H](NC(=O)[C@H](Cc2ccccc2)NC(C)=O)CCCNC1=O` (HELM PEPTIDE1{[ac].F.[Orn].P.[O=C([C@@H](CC1CCCCC1)N[*:1])[*:2]].W.[CCCC[C@@H](N[*:1])C(=O)[*:2]]}$PEPTIDE1,PEPTIDE1,3:R3-7:R2$$$V2.0), the IC50 in series [1] is 107 nM.
On the same count and under the same terms, as for `CC(=O)N[C@@H](Cc1ccccc1)C(=O)N[C@H]1CCCNC(=O)[C@H](CC2CCCCC2)NC(=O)[C@H](Cc2c[nH]c3ccccc23)NC(=O)[C@@H](CC2CCCCC2)NC(=O)[C@@H]2CCCN2C1=O` (HELM PEPTIDE1{[ac].F.[Orn].P.[O=C([C@@H](CC1CCCCC1)N[*:1])[*:2]].W.[Cha]}$PEPTIDE1,PEPTIDE1,3:R3-7:R2$$$V2.0), the figure is 45 nM; as for `CCCCCCCC[C@@H]1NC(=O)[C@H](Cc2c[nH]c3ccccc23)NC(=O)[C@@H](CC2CCCCC2)NC(=O)[C@@H]2CCCN2C(=O)[C@@H](NC(=O)[C@H](Cc2ccccc2)NC(C)=O)CCCNC1=O`, 300 nM; as for `CC(=O)N[C@@H](Cc1ccccc1)C(=O)N[C@H]1CCCNC(=O)[C@H](CCCNC(=N)N)NC(=O)[C@H](Cc2c[nH]c3ccccc23)NC(=O)[C@@H](C)NC(=O)[C@@H]2CCCN2C1=O`, 55000 nM.
The same measure, in the same setting: in the case of `CC(=O)N[C@@H](Cc1ccccc1)C(=O)N[C@H]1CCCNC(=O)[C@H](CCCNC(N)=O)NC(=O)[C@H](Cc2c[nH]c3ccccc23)NC(=O)[C@@H](CC2CCCCC2)NC(=O)[C@@H]2CCCN2C1=O` it was 490 nM; in that of `CC(=O)N[C@@H](Cc1ccccc1)C(=O)N[C@H]1CCCNC(=O)[C@H](CCC/N=C(/N)N[N+](=O)[O-])NC(=O)[C@H](Cc2c[nH]c3ccccc23)NC(=O)[C@@H](CC2CCCCC2)NC(=O)[C@@H]2CCCN2C1=O`, 570 nM.
Turning to `CC(=O)N[C@@H](Cc1ccccc1)C(=O)N[C@H]1CCCNC(=O)[C@H](CCC2CCCCC2)NC(=O)[C@H](Cc2c[nH]c3ccccc23)NC(=O)[C@@H](CC2CCCCC2)NC(=O)[C@@H]2CCCN2C1=O`, in series [1], the IC50 was 146 nM.
Same read-out and setting: in the case of `CC(=O)N[C@@H](Cc1ccccc1)C(=O)N[C@H]1CCCNC(=O)[C@H](Cc2cccc3ccccc23)NC(=O)[C@H](Cc2c[nH]c3ccccc23)NC(=O)[C@@H](CC2CCCCC2)NC(=O)[C@@H]2CCCN2C1=O` (HELM PEPTIDE1{[ac].F.[Orn].P.[O=C([C@@H](CC1CCCCC1)N[*:1])[*:2]].W.[O=C([C@H](Cc1cccc2ccccc12)N[*:1])[*:2]]}$PEPTIDE1,PEPTIDE1,3:R3-7:R2$$$V2.0) it was 51 nM; in that of `CC(=O)N[C@@H](Cc1ccccc1)C(=O)N[C@H]1CCCNC(=O)[C@H](C2CCCCC2)NC(=O)[C@H](Cc2c[nH]c3ccccc23)NC(=O)[C@@H](CC2CCCCC2)NC(=O)[C@@H]2CCCN2C1=O` (HELM PEPTIDE1{[ac].F.[Orn].P.[O=C([C@@H](CC1CCCCC1)N[*:1])[*:2]].W.[O=C([C@@H](N[*:1])C1CCCCC1)[*:2]]}$PEPTIDE1,PEPTIDE1,3:R3-7:R2$$$V2.0), 38 nM.
Regarding `CC[C@H](C)[C@@H]1NC(=O)[C@H](Cc2c[nH]c3ccccc23)NC(=O)[C@@H](CC2CCCCC2)NC(=O)[C@@H]2CCCN2C(=O)[C@@H](NC(=O)[C@H](Cc2ccccc2)NC(C)=O)CCCNC1=O`, the IC50 in series [1] is 50 nM.
Consider `CC(=O)N[C@@H](Cc1ccccc1)C(=O)N[C@H]1CCCNC(=O)[C@H](CC(C)C)NC(=O)[C@H](Cc2c[nH]c3ccccc23)NC(=O)[C@@H](CC2CCCCC2)NC(=O)[C@@H]2CCCN2C1=O` (HELM PEPTIDE1{[ac].F.[Orn].P.[O=C([C@@H](CC1CCCCC1)N[*:1])[*:2]].W.L}$PEPTIDE1,PEPTIDE1,3:R3-7:R2$$$V2.0), for which, in series [1], the IC50 turned out to be 54 nM.
On to `CCCC[C@H](NC(=O)[C@H](Cc1c[nH]c2ccccc12)NC(=O)[C@@H](CC1CCCCC1)NC(=O)[C@@H]1CCCN1C(=O)[C@H](CCCN)NC(=O)[C@H](Cc1ccccc1)NC(C)=O)C(N)=O`, for which the IC50 in series [1] came to 463 nM.
